Hits are enriched below; roughly 0.77% of the tested compounds scored in any of these assays.
hIAP activ = human IAP activators, primary screen, biochemical, luminescence, uHTS. purified human IAP, CDP-Star luminescence, 30 min; stronger effect = higher value; 1 = vehicle-only enzyme, 0 = enzyme-free background. AID 2524, 2010. activation factor at 10 µM. hit rate 0.16% among 330,000;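 active = activation factor of the enzyme at least 2-fold when tested at 20 µM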
Target sequence (P09923 whole entry, looked up): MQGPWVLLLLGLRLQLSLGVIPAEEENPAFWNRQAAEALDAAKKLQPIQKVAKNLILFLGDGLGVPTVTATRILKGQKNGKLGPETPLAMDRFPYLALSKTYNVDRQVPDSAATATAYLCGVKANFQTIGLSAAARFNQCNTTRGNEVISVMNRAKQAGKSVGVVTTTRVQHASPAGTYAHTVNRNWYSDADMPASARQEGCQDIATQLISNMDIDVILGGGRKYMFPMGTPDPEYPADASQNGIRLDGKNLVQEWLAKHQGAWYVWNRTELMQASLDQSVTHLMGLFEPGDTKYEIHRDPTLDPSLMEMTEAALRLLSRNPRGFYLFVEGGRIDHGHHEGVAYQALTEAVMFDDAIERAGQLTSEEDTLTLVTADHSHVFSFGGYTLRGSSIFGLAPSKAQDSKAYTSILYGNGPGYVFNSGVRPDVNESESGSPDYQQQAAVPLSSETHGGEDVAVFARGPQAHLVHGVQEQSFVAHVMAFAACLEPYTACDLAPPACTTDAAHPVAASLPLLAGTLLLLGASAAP
mIAP activ = activators of mouse IAP, primary screen, biochemical, luminescence, uHTS. muIAP, CDP-Star luminescence, 30 min; stronger effect = higher value; 1 = vehicle-only enzyme signal, 0 = enzyme-free wells. intestinal alkaline phosphatase [Mus musculus]. activation factor at 10 µM. hit rate 0.24% among 330,000;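 active = activation factor of at least 2 at 20 µM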
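Assay system: mouse IAP enzyme; Reagent: CDP-Star chemiluminescent phosphatase substrate; Compound: DMSO-dissolved test compounds; Incubation: 30 min, room temperature; Technique: luminescence from enzymatic CDP-Star hydrolysis; Controls: DMSO-only wells and no-enzyme negative control.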
bIAP act = bovine intestinal alkaline phosphatase activators, primary screen, biochemical, bovine IAP, CDP-star luminescence; alkaline phosphatase, intestinal [Bos taurus]; activation factor at 20 µM; hit rate 0.17% among 200,000; purified bovine IAP, 30 min; stronger effect = higher value; fold of DMSO-control signal, blank-subtracted; AID 1016, 2008;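 active = activation factor of 2 or more at 20 µM, a signal rise over negative controls twice the positive control's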
hIAP inh = human IAP inhibitors, primary screen, biochemical, luminescence, uHTS. Intestinal-type alkaline phosphatase (Homo sapiens), P09923. hit rate 0.12% among 330,000. purified IAP, CDP-Star luminescence, 30 min. inhibition, % at 10 µM;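 active = inhibition reaching a set limit with compound at 10 µM in the primary screen, cut at about 35% in these data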;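 also: plate controls were DMSO wells with enzyme for no effect and no-enzyme buffer wells for full effect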
bIAP inhibitor = bovine intestinal alkaline phosphatase inhibitors, primary screen, selectivity assay for TNAP inhibitor project, biochemical, bovine IAP, CDP-star luminescence | alkaline phosphatase, intestinal [Bos taurus] | purified bovine IAP, 30 min | 190,000 tested, under 10 active | inhibition, % at 20 µM | AID 1019, 2008;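 active = over 50% inhibition of intestinal alkaline phosphatase at 20 µM in the single-dose screen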
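System: Purified bovine intestinal alkaline phosphatase (IAP) enzyme | Input: IAP diluted 1/65,000,000 in the well | Also added: CDP-star chemiluminescent phosphatase substrate, 30 µM final | Dosing: 20 µM single dose | Times: Enzyme reaction for 30 min at room temperature | Detection: Luminescence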
mIAP inh = inhibitors of mouse IAP, primary screen, biochemical, luminescence, uHTS | intestinal alkaline phosphatase [Mus musculus] | AID 2806, 2010 | purified mouse IAP, CDP-Star luminescence, 30 min | inhibition, % at 10 µM | hit rate 0.2% among 330,000;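 active = inhibition of at least 40% at 10 µM in the primary screen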;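 also: plate controls were DMSO with enzyme for no effect and no enzyme wells for full effect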
* = called active by the depositor.

O=C(Nc1ccc(Br)cc1)C1CCN(c2cnccn2)CC1 was read as hIAP activ 0.92, mIAP activ 0.95, hIAP inh 8 and mIAP inh 5.
Screening Cc1ccc(C(C)NC(=S)NCc2ccc(F)cc2)c(C)c1 (centres undefined) returned hIAP activ 1.4, mIAP activ 2.1*, hIAP inh -36 and mIAP inh -114.
`Cc1cccc([C@@H]2[C@@H]3C(=O)N(Cc4ccccc4)C(=O)[C@@H]3[C@]3(C)C(=O)N(c4ccc(C(F)(F)F)cc4)C(=O)N23)c1` gave hIAP activ 1, mIAP activ 0.59, hIAP inh 0 and mIAP inh 41*.
`Cc1ccc(NC(=S)NC2CCSc3ccccc32)cc1` (centres undefined) gave hIAP activ 1.3, mIAP activ 3.7*, hIAP inh -33 and mIAP inh -269.
O=S(=O)(Nc1nc2ccccc2nc1NCc1ccco1)c1ccc(Cl)cc1 was read as hIAP activ 1.1, mIAP activ 0.9, bIAP act 1.1, hIAP inh -9, bIAP inhibitor -14 and mIAP inh 10.
CCOC(=O)c1cc(CC)sc1/N=C/C1=C(O)CC(C)(C)CC1=O was read as hIAP activ 0.99, mIAP activ 1, bIAP act 1.2, hIAP inh 1, bIAP inhibitor -23 and mIAP inh -1.
`Cc1cccc(N(CC(N)=O)C2SC(=O)N(c3ccccc3)C2=O)c1` (centres undefined) gave hIAP activ 1, mIAP activ 0.82, bIAP act 1, hIAP inh -3, bIAP inhibitor -4 and mIAP inh 18.
Screening COc1cccc(NC(=S)NC2CC3CCCC(C2)N3CC(C)C)c1 (centres undefined) returned hIAP activ 1.1, mIAP activ 2.8*, bIAP act 1.1, hIAP inh -11, bIAP inhibitor -6 and mIAP inh -179.
Screening CCCN1CCc2c(sc(NC(=O)C3CCN(S(=O)(=O)c4cccs4)CC3)c2C(N)=O)C1 returned hIAP activ 0.86, mIAP activ 1.5, hIAP inh 14 and mIAP inh -50.
CCn1cc(/C=N\NC(=O)c2ccc3c(c2)c(C)c(C)n3Cc2ccccc2)c(C)n1 was read as hIAP activ 0.93, mIAP activ 1.7, bIAP act 4.2*, hIAP inh 8, bIAP inhibitor -325 and mIAP inh -73.
`CSc1cccc(NC(=O)NCc2cccc(CNC(=O)Nc3cccc(SC)c3)c2)c1` gave hIAP activ 1.3, mIAP activ 2.1*, hIAP inh -34 and mIAP inh -109.
For O=C(NCc1ccc(Cl)cc1Cl)C1CCN(S(=O)(=O)c2ccc3c(c2)OCCCO3)CC1 the results were hIAP activ 1.6, mIAP activ 2.6*, bIAP act 0.8, hIAP inh -63, bIAP inhibitor 19 and mIAP inh -162.
CCOc1ccc(CCNC(=O)c2ccc3c(c2)NC(=O)C2CCCN32)cc1OCC (centres undefined) was read as hIAP activ 0.92, mIAP activ 2*, hIAP inh 8 and mIAP inh -103.
For COc1cc(C(=O)N2CCN(C(=O)CC(C)C)CC2)cc(OC)c1OC the results were hIAP activ 1.1, mIAP activ 0.6, bIAP act 1, hIAP inh -7, bIAP inhibitor 0 and mIAP inh 40*.
Screening CC(=O)NN1C(=O)/C(=C\c2ccccc2)SC1=S returned hIAP activ 0.93, mIAP activ 1, bIAP act 1, hIAP inh 7, bIAP inhibitor 4 and mIAP inh -3.
COc1cccc(NC(=O)Nc2ccc3c(c2)N(C)C(=O)CS3)c1 was read as hIAP activ 1.2, mIAP activ 2.7*, bIAP act 1.1, hIAP inh -18, bIAP inhibitor -10 and mIAP inh -170.
`FC(F)Oc1ccc(NC(=S)NC2CCCCCCC2)cc1` gave hIAP activ 1.1, mIAP activ 2.6*, hIAP inh -13 and mIAP inh -164.
`CCCc1cc(=O)[nH]c(SCC(=O)N2CC3(C)CC2CC(C)(C)C3)n1` (centres undefined) gave hIAP activ 1.1, mIAP activ 0.91, hIAP inh -6 and mIAP inh 9.
For COc1ccc(-c2csc(=Nc3ccccc3)n2CCO)cc1 the results were hIAP activ 1, mIAP activ 0.91, bIAP act 2*, hIAP inh -3, bIAP inhibitor -95 and mIAP inh 9.
`O=C(COC(=O)/C=C/c1ccc(OC(F)F)cc1)NC1CCCCCC1` gave hIAP activ 1, mIAP activ 0.94, hIAP inh -4 and mIAP inh 6.
COc1ccc(N(CC(=O)N/N=C(\C)CCc2ccccc2)S(=O)(=O)c2ccc(C)cc2)cc1 was read as hIAP activ 0.96, mIAP activ 1.1, hIAP inh 4 and mIAP inh -7.
O=[N+]([O-])c1cc(S(=O)(=O)C(F)(F)F)ccc1NCC1CCCO1 (centres undefined) was read as hIAP activ 0.82, mIAP activ 0.89, hIAP inh 18 and mIAP inh 11.
Screening O=C(NCc1ccc2c(c1)OCO2)C1CCN(Cc2cnn(-c3ccccc3)c2-n2cccc2)CC1 returned hIAP activ 1.4, mIAP activ 1.2, bIAP act 2.1*, hIAP inh -35, bIAP inhibitor -114 and mIAP inh -21.
Screening CCOc1ccccc1C(C(=O)NC1CCCCC1)N(C(=O)c1csnn1)C1CC1 (centres undefined) returned hIAP activ 1, mIAP activ 0.94, hIAP inh -2 and mIAP inh 6.
`S=C(NCC1CCCCC1)Nc1cccnc1` gave hIAP activ 0.89, mIAP activ 1, bIAP act 0.9, hIAP inh 11, bIAP inhibitor 5 and mIAP inh -1.
For COc1ccc(CNC(=O)CSCc2cnn(-c3ccccc3)c2-n2cccc2)cc1 the results were hIAP activ 1.1, mIAP activ 1, bIAP act 2.5*, hIAP inh -15, bIAP inhibitor -146 and mIAP inh -5.
CNC(=O)COc1ccc(Nc2nnc(-c3ccc(C)c(S(N)(=O)=O)c3)c3ccccc23)cc1 was read as hIAP activ 0.98, mIAP activ 0.93, hIAP inh 2 and mIAP inh 7.
Screening Cc1cc(C)c(NC(=S)NC(NC(=O)c2ccccc2)C(Cl)(Cl)Cl)c(C)c1 (centres undefined) returned hIAP activ 0.99, mIAP activ 2.5*, bIAP act 0.9, hIAP inh 1, bIAP inhibitor 8 and mIAP inh -152.

Screening data from PubChem.
